This data set is described as follows: Ratio of unbound drug level in brain of C57BL/6J/129SvEV mouse model of Gaucher's disease at 30 mg/kg, ip administered once daily for 14 days measured 1 hr post-last dose to EC50 for inhibition of acid ceramidase in Krabbe's disease patient-derived primary fibroblasts. Type of data set: organism-based. The conditions noted are these: in vivo. The essentials: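 Gaucher-model 4L;C* mice (N = 4–8, mixed sexes) got 30 or 90 mg kg–1 i.p. once daily for 14 days from postnatal day 5 and were sacrificed 1 h after the day-14 dose. Compound levels were measured in plasma and brain, and unbound brain level came from brain fraction unbound (two technical replicates). The reference EC50 was from Krabbe patient primary fibroblasts incubated 2 h across concentrations (two independent experiments, duplicates).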

We go through one molecule from ChEMBL document CHEMBL4342473, “Lead Optimization of Benzoxazolone Carboxamides as Orally Bioavailable and CNS Penetrant Acid Ceramidase Inhibitors” (J Med Chem, 2020).

On to `CC(C)CNC(=O)n1c(=O)oc2cc(C3CCN(C)CC3)ccc21`, for which the Ratio stood at 1.9.
